hERG rescue = hERG (human) protection from proarrhythmic block; Q12809; hit rate 0.51% among 310,000; activation (rescue from dofetilide block), less the hit threshold, % at 10 µM; AID 1511; CHO-hERG, FluxOR thallium flux, dofetilide IC70 present;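 active = activation above the mean of controls blocked by dofetilide plus 5 SD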;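 note: thallium influx through hERG after potassium depolarization seen as dye fluorescence rise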
KCNQ1 pot = potentiates or activates the human KCNQ1 potassium channel. AID 2648. P51787. B-score at 10 µM. hit rate 0.35% among 310,000. CHO-K1 KCNQ1, thallium flux FluxOR fluorescence; stronger effect = higher value;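 active = fluorescence ratio B-score, a plate-corrected score, at least three library SD, with initial intensity B-score within 5 SD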
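assay system = CHO-K1 cells stably expressing KCNQ1 | medium = assay buffer, equal DMSO in all wells | timing = 37 °C overnight plating, 90-min dark dye load, 20-min compound pretreatment | measured by = kinetic FluxOR thallium fluorescence, 10-s 1-Hz baseline, 110-s post-stimulus read | measure = fluorescence change relative to baseline, converted to B score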
Kir21 inh = blocks the mouse Kir2.1 inward-rectifier potassium channel. AID 1672. hit rate 0.85% among 310,000. B-score at 10 µM. HEK293-Kir2.1, FluxOR thallium flux fluorescence; stronger effect = lower value. P35561;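 active = fluorescence ratio B-score at or below minus 3 SD of library scores, with starting-brightness B-score within 2 SD, cut at about -4.2 in these data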;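 note: channel flux triggered by added potassium and thallium sulfate stimulus; B-score of peak minus minimum fluorescence over baseline after thallium stimulus; more negative B-score means stronger Kir2.1 block with less thallium influx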
KCNK3 block = human KCNK3 channel inhibition, primary screen | AID 602410 | hit rate 0.84% among 340,000 | B-score at 10 µM | CHO-KCNK3 thallium flux, FluxOR fluorescence; stronger effect = lower value;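 active = B-score under library mean minus 4 SD, starting fluorescence ratio at most library mean plus 5 SD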;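 note: more negative B-score means stronger inhibition of thallium flux through KCNK3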
Target sequence (O14649 whole entry, looked up): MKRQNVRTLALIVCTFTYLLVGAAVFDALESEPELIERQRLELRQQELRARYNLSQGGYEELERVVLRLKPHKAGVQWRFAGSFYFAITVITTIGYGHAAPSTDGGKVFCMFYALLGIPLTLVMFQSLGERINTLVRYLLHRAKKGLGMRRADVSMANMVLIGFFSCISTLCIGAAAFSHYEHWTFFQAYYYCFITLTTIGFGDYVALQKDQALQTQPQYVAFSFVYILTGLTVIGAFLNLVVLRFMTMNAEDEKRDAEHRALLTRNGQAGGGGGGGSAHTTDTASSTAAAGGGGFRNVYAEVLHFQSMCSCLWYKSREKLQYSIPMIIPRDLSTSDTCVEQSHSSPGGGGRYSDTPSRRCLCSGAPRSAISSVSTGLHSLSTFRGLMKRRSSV
KCNK9 block = human KCNK9 channel inhibition. Q9NPC2. HEK293 KCNK9, FluxOR thallium flux fluorescence; stronger effect = lower value. B-score at 10 µM. hit rate 1.2% among 310,000;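 active = ratio B-score over 3 SD below the library mean, with starting fluorescence within 5 SD of its mean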;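 note: negative B-score means less thallium flux so channel inhibition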
KCNQ1 inh = blocks the human KCNQ1 potassium channel. hit rate 1.3% among 310,000. B-score at 10 µM. CHO-K1 KCNQ1, FluxOR thallium flux fluorescence; stronger effect = higher value. P51787;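 active = compounds whose thallium flux B-score, printed positive for inhibition, exceeds three library SD while starting fluorescence stays within three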;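 note: channel opened by potassium depolarization with thallium stimulus after 20 min compound exposure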
KCNK9 block conf = confirmation of human KCNK9 potassium channel inhibitors; shares compounds with KCNK9 block; HEK293 KCNK9 cells, FluxOR thallium flux fluorescence; inhibition, % at 10 µM; hit rate 43% among 4,900;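 active = thallium signal inhibited by more than 5 SD of the compound-free buffer control wells, on both duplicate plates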;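 note: 0% = assay buffer control wells without compound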
Kir2-1 spec = mouse Kir2.1 off-target activity of KCNK9 modulators; AID 492993; Kir2.1 cells, FluxOR thallium flux fluorescence; shares compounds with KCNK9 block; hit rate 4% among 4,900; inhibition, % at 10 µM;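 active = thallium signal drop more than 5 SD beyond the mean of the no-compound control wells, seen in both duplicate plates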;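 note: signal is fluorescence rise after thallium addition divided by baseline fluorescence; plate controls were assay buffer only for no effect and full block by chlorpromazine control for full effect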
KCNK9 uninduced = second check of KCNK9 modulator effects in non-induced HEK293 cells. hit rate 40% among 4,900. shares compounds with KCNK9 block. FluxOR thallium flux. inhibition, % at 10 µM. AID 492997;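 active = thallium signal drop beyond 5 SD of the untreated control mean, on both duplicate plates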;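 note: plate controls were buffer only IC0 wells for no effect and SID17386958 at its maximal inhibitory level for full effect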
Numbers without * were called inactive; i = inactive; . = not tested or not shown. An excerpt weighted towards active compounds, which were near 3.7% of everything screened.

SMILES | hERG rescue | KCNQ1 pot | Kir21 inh | KCNK3 block | KCNK9 block | KCNQ1 inh | KCNK9 block conf | Kir2-1 spec | KCNK9 uninduced
Cc1nc(N)[nH]c(=O)c1CCCNc1ccc(CCC2(CCl)OCCO2)cc1 | . | . | . | i | . | . | . | . | .
Cc1ccccc1C(C(=O)NC1CCCCC1)N(C(=O)CNC(=O)c1ccco1)c1cccnc1 (stereo not given) | -5.4 | i | 0.21 | i | i | i | . | . | .
N#C/C(N=Nc1ccccc1O)=N\Nc1ccccc1O | -36.7 | i | -1.73 | i | -8.66* | 6* | 30.0%* | 29.5%* | i
O=C(Cn1c(=O)oc2ccccc21)Nc1ccc(Br)cc1 | -0.8 | i | -0.54 | i | i | i | . | . | .
O=C(c1cccs1)N1CCCC(N2CCN(c3cccc(C(F)(F)F)c3)CC2)C1 (stereo not given) | -17.5 | i | 1.02 | i | i | i | i | i | i
COc1cc2ccccc2cc1C(=O)N(CCN(C)C)c1nc2c(C)cccc2s1 | -5.5 | i | 0.38 | i | i | i | . | . | .
Cc1cc(/C=N/Nc2ccc([N+](=O)[O-])cn2)c(C)n1-c1ccccc1 | -2.6 | i | 0.06 | i | i | i | . | . | .
CCN(CC)CC#CCOC(c1ccccc1)c1ccccc1 | -22.4 | i | -2.97 | i | i | i | . | . | .
CSCCC(NS(=O)(=O)c1ccc(C)cc1)C(=O)Nc1ccc(C)cn1 (stereo not given) | -6.5 | i | 1.27 | i | i | i | . | . | .
COC(=O)c1ccc(C(=O)OC)c(NC(=O)CN(C)Cc2cccc(Cl)c2Cl)c1 | -12.5 | i | -2.28 | i | -11.8* | i | 80.0%* | i | 46.0%*
O=C(CC(Nc1ccccc1)c1ccc(F)cc1)c1ccccc1 (stereo not given) | -14.0 | i | -5.52* | i | -9.72* | i | 60.0%* | i | 42.5%*
O=C(CNC(=O)c1ccccc1F)OC(C(=O)Nc1cc(C(F)(F)F)ccc1Cl)c1ccccc1 (stereo not given) | -9.5 | i | 1.54 | i | -11.1* | i | i | i | 32.0%*
Cc1nn(C)cc1CN(C)C(=O)c1cc(COc2ccc(F)cc2F)on1 | -10.5 | i | 0.09 | i | i | i | . | . | .
Cc1cccc(CSCCNC(=O)c2ccc(N(C)S(=O)(=O)c3ccccc3)cc2)c1 | -3.0 | i | 0.76 | i | i | 7* | i | i | i
O=C(O)c1ccc(N2CCc3ccccc32)c([N+](=O)[O-])c1 | -3.9 | i | 1.86 | i | i | i | . | . | .
O=C(NCc1n[nH]c(=S)n1-c1ccc(Br)cc1)c1ccc(S(=O)(=O)N2CCOCC2)cc1 | -7.6 | i | 1.2 | i | i | i | . | . | .
CCC(CC)CN1CCC(CN2C(=S)NC[C@@H]2[C@@H](C)CC)CC1 | . | . | . | i | . | . | . | . | .
Cc1cc2c(cc1C)N[C@]1(C[C@H]3CCCC(=O)N4CC[C@@H](C1)[C@@H]34)C(=NC(C)(C)CC(C)(C)C)N2 | . | . | . | i | . | . | . | . | .
COC(=O)Cn1cnc(C(=O)Nc2ccc(C)c(C)c2)n1 | . | . | . | i | . | . | . | . | .
COc1ccc(S(=O)(=O)N2CCN(CC(=O)NC(Cc3ccccc3)C(C)=O)CC2)cc1 (stereo not given) | . | . | . | i | . | . | . | . | .
C[n+]1cccc(/C=N/Nc2nc(Cl)c(C#N)c(Cl)c2Cl)c1 | -4.9 | i | 0.21 | i | i | i | i | i | i
O=C1Cc2cc(NS(=O)(=O)c3cc(F)ccc3F)cc3c2N1CCC3 | -7.0 | i | 0.92 | i | i | i | . | . | .
OC1=C(O)c2nc3cc(C(F)(F)F)ccc3nc21 | -7.9 | i | 0.23 | i | i | i | . | . | .
O=C(CSc1nc2ccccc2n1Cc1ccccc1)N/N=C/c1ccccc1C(=O)O | -6.9 | i | -0.19 | i | i | i | . | . | .
C#CCCOC(=O)N1C2=NC(C(=O)OC)=C(C(=O)OC)[C@@H]3N(Cc4ccccc4)c4ccccc4[C@]23C[C@H]1C(=O)OC | -6.0 | i | 0.34 | i | -9.5* | i | 51.0%* | i | 33.5%*
SMILES | hERG rescue | KCNQ1 pot | Kir21 inh | KCNK3 block | KCNK9 block | KCNQ1 inh | KCNK9 block conf | Kir2-1 spec | KCNK9 uninduced
C=CCn1c(SCC(=O)c2ccc(OC)cc2)nnc1-c1ccc2c(c1)OCO2 | -11.9 | i | -2.41 | i | i | i | . | . | .
N#Cc1ccc(S(=O)(=O)N2CCN(Cc3cccs3)CC2)cc1 | . | . | . | i | . | . | . | . | .
CN(Cc1nc2ccccc2c(=O)[nH]1)C(=O)c1ccc(S(=O)(=O)N2CCCC2)cc1 | . | . | . | i | . | . | . | . | .
CCN1C(=O)c2cccc3c(S(=O)(=O)N4CCNCC4)ccc1c23 | . | . | . | i | . | . | . | . | .
CCOCc1c(C(=O)NC2=Nc3ccccc3NC(CC)=C2C(=O)OCC)oc2ccccc12 | -4.7 | i | -2.5 | i | -16.4* | i | 47.0%* | i | i
CCN(CC(=O)NC(=O)NCc1ccccc1)Cc1ccccc1 | -11.9 | i | -1.31 | i | i | i | i | i | 26.0%*
Cc1cccc(N2CCN(CC(=O)NCc3ccc(Cl)cc3)CC2)c1C | -14.5 | i | 0.21 | i | i | i | i | i | i
COc1ccc(-n2nc(C(=O)NCC(=O)N(C)Cc3ccccc3)c3ccccc3c2=O)cc1OC | -11.5 | i | -1.54 | i | i | i | . | . | .
CC(C)C(NC(=O)c1ccc(C(C)(C)C)cc1)C(=O)NCc1ccccn1 (stereo not given) | . | . | . | i | . | . | . | . | .
COCC1CCN(C(=O)c2cc(COc3ccc4c(c3)CCCC4)on2)C1 (stereo not given) | -12.6 | i | 0.39 | i | i | i | i | i | i
CC(C)C(=O)Nc1cccc(C(=O)NCCc2ccc(S(N)(=O)=O)cc2)c1 | -10.1 | i | -0.28 | i | i | i | . | . | .
COc1ccccc1CC(=O)Nc1nc(-c2ccc(F)c(F)c2)cs1 | -10.8 | i | -0.03 | i | -17.1* | i | i | i | 39.0%*
CCC(CC)c1nnc(NC(=O)[C@@H](NC(=O)c2cccc(C)c2)C(C)C)s1 | -5.3 | i | 1.32 | i | i | i | . | . | .
O=C(CCNC(=O)C1CCN(S(=O)(=O)c2ccc(F)cc2)CC1)NCc1ccccc1Cl | -8.3 | i | -1.28 | i | i | i | . | . | .
CCN(Cc1ccc2c(c1)OCCO2)C(=O)CN1C(=O)NC2(CCc3ccccc32)C1=O (stereo not given) | . | . | . | i | . | . | . | . | .

Screens (PubChem)
